Assay outcomes from PubChem.
UBC9 SUMO inh: SUMOylation inhibition | P63279 | HTRF SUMOylation assay, SAE1/SAE2 + UBC9, in vitro | inhibition, % at 35 µM | 290,000 compounds, 0.36% hits; in the data active = inhibition above about 50%, passing the limit was not always enough; inconclusive = no clear call, values can overlap the other calls
Redox H2O2 prof: compounds producing H2O2 with reducing agent – biochemical, NIH compound library profiling, artefact control for MLSCN library redox annotation, primary screen; 200,000 compounds, 0.03% hits; AID 878; DTT-dependent redox cycling H2O2, phenol red/HRP absorbance; 100% = 100 µM peroxide control, 0% = buffer; activation, % at 10 µM;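 active = activation of at least 50% relative to the plate's high and low controls in the primary single-dose screen; inactive = activation below 50%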;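 also: compound incubated with DTT at 0.8 mM final as the reducing agent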
Apaf-1 inh: inhibitors of human Apaf-1 apoptosome. reconstituted apoptosome caspase-3 activity, DEVD-Rh110 fluorescence. inhibition, % at 20 µM. 330,000 compounds, 0.71% hits; active = inhibition of at least 40% at 20 µM
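Material: cell-free apoptosome with Apaf-1, procaspase-3 and caspase-9; Buffer or medium: Hepes pH 7.5 with detergent and BSA; Reagent: cytochrome c trigger plus (Z-DEVD)2-Rh110 caspase-3 substrate; Times: compound with Apaf-1, dATP, procaspase-3 30 min, then 50 min reaction, room temperature; Technique: Rh110 fluorescence intensity.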
GSTO1 counter: blocks human GSTO1 in RBBP9 counter-screen. P78417. inhibition, % at 5.96 µM. recombinant GSTO1, activity-based probe fluorescence polarization. 300,000 compounds, 1.1% hits;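 active = inhibition above the campaign mean inhibition plus 3 SD, cut at about 35% in these data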
HKDC1 inhibitor: inhibitors of human hexokinase HKDC1; recombinant HKDC1, G6PDH/diaphorase resazurin coupled fluorescence; 340,000 compounds, 0.16% hits; Q2TB90; inhibition, % at 20 µM;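 active = inhibition above about 35% when tested at 20 µM, limit read from the data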
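Test system: recombinant HKDC1 (HK5) hexokinase enzyme, produced in-house / Doses: 20 µM test compound, 1% DMSO / Timing: 90 min, room temperature / Detection: G6PDH/diaphorase-coupled fluorescence, 1 mM NADP, 100 µM resazurin, 525/613 nm / Control set: DMSO wells with and without enzyme mix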
Of the large screens only hits and unclear results are named; the others gave an inactive call; ! = a repeat was not active. This is a sample that favours compounds with a hit; in the whole collection about 1.4% have one here.

CCc1cc2c(nc1CC)CCN(CC/C(C)=N/OC[C@H]1O[C@H](c3ccccc3)C=C[C@@H]1Oc1ccc(OC)cc1)C2	Apaf-1 inh 43 (no result: GSTO1 counter, HKDC1 inhibitor)
COC(=O)c1c(NC(=O)CN2C(=O)C(=O)N(CC(C)C)C2=O)sc(C)c1C	none (no result: Redox H2O2 prof)
CCOc1ccc(NC(=O)CN(C)C(=O)c2ccccc2OCc2c(C)noc2C)cc1OCC	Apaf-1 inh 57.3 (no result: UBC9 SUMO inh, Redox H2O2 prof)
O=C(CSc1nncc(=O)[nH]1)Nc1cccc([N+](=O)[O-])c1	GSTO1 counter 35 (no result: Redox H2O2 prof)
COc1c(OC2OC(C(=O)O)C(O)C(O)C2O)cc(O)c2c(=O)cc(-c3ccccc3)oc12 (configuration not stated)	none
COc1ccc2c(c1)-c1nc(/N=C/c3c(O)ccc4ccccc34)sc1CC2	UBC9 SUMO inh 57 (no result: Apaf-1 inh, GSTO1 counter)
CC(=O)[C@@H]1[C@@H]2C(=O)N(c3ccc(F)c(Cl)c3)C(=O)[C@@H]2C2c3ccccc3C=CN21 (some centres not stated)	Apaf-1 inh 72 (no result: HKDC1 inhibitor)
O=C(c1cc2ccccc2o1)N1CCN(S(=O)(=O)c2ccc(F)c(F)c2F)CC1	none (no result: UBC9 SUMO inh, Redox H2O2 prof, GSTO1 counter)
CN(CC(=O)Nc1ccccc1Br)C(=O)c1ccc2c(=O)n3c(nc2c1)CCC3	none (no result: UBC9 SUMO inh, Redox H2O2 prof, GSTO1 counter)
CN(C)/C=N/c1nc2nccc(-c3ccccn3)n2n1	UBC9 SUMO inh inconclusive
C/C(=N\NC(=O)c1cc2ccccc2cc1O)c1cc2ccccc2o1	UBC9 SUMO inh 56 (no result: Redox H2O2 prof)
CC(=O)c1cccc(NC(=O)COC(=O)CCC(=O)c2ccc(F)cc2)c1	none (no result: UBC9 SUMO inh, Redox H2O2 prof, GSTO1 counter)
CC1CCCCC1NC(=O)c1cc(S(=O)(=O)N2CCCCC2)ccc1N1CCOCC1 (configuration not stated)	none (no result: UBC9 SUMO inh, Redox H2O2 prof, GSTO1 counter)
N#Cc1ccccc1NC(=O)CSc1n[nH]c(=O)n1C1CC1	none (no result: UBC9 SUMO inh, Redox H2O2 prof, GSTO1 counter)
CN(Cc1ccc(Cl)cc1)C(=O)COC(=O)CSc1ccc([N+](=O)[O-])cc1	none (no result: UBC9 SUMO inh, Redox H2O2 prof, GSTO1 counter)
CC(=O)c1nn(-c2ccc(C(F)(F)F)cc2)c(=O)[nH]c1=O	none (no result: Redox H2O2 prof)
CN(C)CCCn1c(N)c(C#N)c2nc3ccccc3nc21	UBC9 SUMO inh 103 (no result: Redox H2O2 prof)
O=c1c2c3nc4ccccc4nc3n(-c3ccc4c(c3)OCCO4)c2ncn1CC1CCCO1 (configuration not stated)	none (no result: Redox H2O2 prof, Apaf-1 inh, GSTO1 counter, HKDC1 inhibitor)
Cc1ccc(-n2nc3ccc(N)cc3n2)cc1	Apaf-1 inh 82.3
Cc1ccsc1C=C1C(=O)c2ccccc2C1=O	GSTO1 counter 37
O=C(CSc1nnc(-c2cnccn2)n1Cc1ccco1)c1ccc2ccccc2c1	GSTO1 counter 37.6
N#C/C(=C\c1cn(Cc2ccc(F)cc2)c2ccccc12)C(=O)NCc1ccco1	UBC9 SUMO inh 51
Cc1ccc(C)c(OCCC(=O)OCC(=O)Nc2ccc(N3CCOCC3)cc2)c1	none (no result: UBC9 SUMO inh, Redox H2O2 prof)
CCn1c(C)nc2cc(C(=O)N/N=C/c3ccc(O)c(O)c3O)ccc21	UBC9 SUMO inh 68 (no result: Apaf-1 inh, GSTO1 counter)
CN(CC(=O)Nc1c(Cl)cccc1Cl)C(=O)c1cc(S(=O)(=O)N(C)C)ccc1N1CCCC1	none (no result: UBC9 SUMO inh, Redox H2O2 prof)
CC1(C)CC(O)CC(C)(C)N1CC(O)COCCOc1ccc(Br)cc1 (configuration not stated)	GSTO1 counter 35
CC(C)N1CCC2(CC1)C(C#N)=C(N)NC(S)=C2C#N	UBC9 SUMO inh 52.0 (no result: HKDC1 inhibitor)
COCCCNC(=O)/C(C#N)=C/c1ccc(OCC(=O)O)c(OC)c1	GSTO1 counter 41
CCc1ccc(NC(=O)C(CC)Sc2nc3cc4c(cc3c(=O)n2Cc2ccco2)OCO4)cc1 (configuration not stated)	UBC9 SUMO inh 54
COc1cc(C(=O)c2nccc3cc(OC)c(OC)cc23)c([N+](=O)[O-])cc1OC	UBC9 SUMO inh 87, GSTO1 counter 55
COc1ccc(O[C@H]2C=C[C@@H](c3ccccc3)O[C@@H]2COC(=O)CC/C(C)=N/OC[C@@H](O)COCc2ccco2)cc1	none (no result: HKDC1 inhibitor)
O=c1c(-c2c(O)cc(O)c3c(=O)cc(-c4ccc(O)cc4)oc23)c(-c2ccc(O)cc2)oc2cc(O)cc(O)c12	UBC9 SUMO inh 52 (no result: Redox H2O2 prof)
N#Cc1cccc(NC(=O)CSc2ccc3c4c(cccc24)C(=O)c2ccccc2-3)c1	GSTO1 counter 36 (no result: Apaf-1 inh)
Cc1ccccc1C1CC(=O)c2ccccc2C1C (configuration not stated)	none (no result: UBC9 SUMO inh, Redox H2O2 prof, Apaf-1 inh, GSTO1 counter)
Cc1ccc2cc(C(c3nnnn3CC3CCCO3)N3CCc4ccccc4C3)c(=O)[nH]c2c1 (configuration not stated)	Apaf-1 inh 87
Cc1c(C(=O)O)oc2ccc(S(=O)(=O)NCCC3=CCCCC3)cc12	GSTO1 counter 37
Cn1cc(CN2CCCC(C(=O)Nc3ccc(-c4cccc(F)c4)cc3)C2)cn1 (configuration not stated)	none (no result: Redox H2O2 prof)
COc1ccc(OC)c(S(=O)(=O)N2CCC(C(=O)Nc3cc(C)ccc3C)CC2)c1	none
Cc1ccc(-c2nn(-c3ccccc3)cc2NC(=O)CCl)cc1	GSTO1 counter 69
CC(C)CNC(=O)Nc1ccccc1F	none
CCOC(=O)C1=NS(=O)(=O)NC(C)=C1	none (no result: UBC9 SUMO inh, Redox H2O2 prof, GSTO1 counter)
Cc1cccc(NC(=O)c2ccc3nccnc3c2)c1C	none (no result: Redox H2O2 prof)
Oc1ccc(N=C/C=C/c2ccc(Br)cc2)cc1-c1nc2ccccc2s1	GSTO1 counter 36 (no result: HKDC1 inhibitor)
Cc1onc(-c2ccccc2Cl)c1C(=O)NCc1cccnc1	none
CCN(C(=O)Cc1c(C(=O)O)n(C)c2ccccc12)c1cccc(C)c1	none (no result: Redox H2O2 prof)
Cc1c(C)c2cc(Cl)c(O)c(CN3CCN(C)CC3)c2oc1=O	UBC9 SUMO inh 52
COc1ccc(N2CSC3=C(C#N)C(c4cc(OC)ccc4OC)CC(=O)N3C2)c(OC)c1 (configuration not stated)	none
Cc1ccc(SCC(=O)OCC(=O)N(CC(C)C)c2c(N)n(Cc3ccccc3)c(=O)[nH]c2=O)cc1C	none (no result: UBC9 SUMO inh, Redox H2O2 prof)
Cc1cc(OC(C(=O)O)c2ccccc2)c2c(C)c(Cc3ccccc3)c(=O)oc2c1 (configuration not stated)	UBC9 SUMO inh 51.1 (no result: Redox H2O2 prof)
Cc1ccc(-n2c(C)cc(=O)cc2C)c(C)c1	none
O=C(c1ccco1)[C@@H]1[C@@H]2C(=O)N(c3ccc(F)cc3)C(=O)[C@@H]2C2c3ccccc3C=CN21 (some centres not stated)	Apaf-1 inh 83 (no result: HKDC1 inhibitor)
COc1ccc(CNC(=O)c2c(N)n(CCCN3CCOCC3)c3nc4ccccc4nc23)cc1	Apaf-1 inh 87
CN1c2ccccc2N(C)C1(C)c1cccc2ccccc12	none
Nc1ccc(C(=O)O)cc1	none (no result: UBC9 SUMO inh, Redox H2O2 prof)
CCOC(=O)Cn1c2ccc(OC)cc2c2nc3ccccc3nc21	UBC9 SUMO inh 54
CCCCCCN(C(=O)CCCCCN1C(=O)NC(c2ccc(-c3ccccc3)cc2)C(C(=O)OCc2ccccc2)=C1C)C(C)C(=O)NCCCC (configuration not stated)	none (no result: HKDC1 inhibitor)
Cc1ccn2cc(-c3cccc(NC(=O)C(C)C)c3)nc2c1	none
COc1ccc(-c2ccnc3nc(/N=C/N(C)C)nn23)cc1	UBC9 SUMO inh 57
